# Assay results collected from several papers.
# Compare with care: the assays were run in different laboratories.
# Cell line: HepG2
# Effect on: cell growth or viability
Compound,test,setting,IC50 [µM]
Fc1ccc2c(-c3nnc(Cc4ccccc4)s3)nn(Cc3ccc(Cl)cc3Cl)c2c1,,48 h,230
O=C1CSC(=Nc2cc(C(F)(F)F)ccc2-c2nnc(N3C(=O)CSC3=Nc3ccc([N+](=O)[O-])cc3)s2)N1c1ccc([N+](=O)[O-])cc1,MTT,,73.1
C#CCn1c(C2CC(c3ccc(F)cc3)=NN2C(C)=O)nc2ccccc21 (stereo not drawn),LDH,48 h,3.25
O=C1CSC(=Nc2cc([N+](=O)[O-])ccc2[N+](=O)[O-])N1c1nnc(-c2ccc(C(F)(F)F)cc2N=C2SCC(=O)N2c2cc([N+](=O)[O-])ccc2[N+](=O)[O-])s1,MTT,,80.2
O=C(/C=C/c1ccc(F)cc1)c1nc2ccccc2n1Cc1cn([C@@H]2OC[C@@H](O)[C@H](O)[C@H]2O)nn1,LDH,48 h,1.63
CCOc1ccc(Nc2c3c(nc4ccccc24)CCC3)cc1,resazurin,72 h,11.3
COc1ccc(NC(=S)N/N=C/c2cccc3cc4ccccc4nc23)cc1,MTT,48 h,> 50
COc1ccc(N(Cc2nc(-c3ccc(F)cc3)cs2)C(=O)CCCCCC(=O)NO)cc1,MTT,72 h,0.97
CC(=O)c1nc2ccccc2n1Cc1cn([C@@H]2O[C@H](CO)[C@H](O)[C@H](O)[C@H]2O)nn1,LDH,48 h,1.67
O=C1CS/C(=N\c2ccccc2Cl)N1c1nnc(-c2ccc(C(F)(F)F)cc2/N=C2\SCC(=O)N2c2ccccc2Cl)s1,MTT,,55.5
COc1cc([C@@H]2c3cc4c(cc3[C@@H](O[C@@H]3O[C@@H]5CO[C@@H](C)O[C@H]5[C@H](O)[C@H]3O)[C@H]3COC(=O)[C@H]23)OCO4)cc(OC)c1O,MTT,75 h,45.9
CC/C(=C(\c1ccccc1)c1ccc(OCCN(C)C)cc1)c1ccccc1,,,17.4
COc1ccc2c(-c3nc(-c4ccccc4)no3)nn(Cc3ccncc3)c2c1,,48 h,68.1
O=C1CS/C(=N\c2cc(C(F)(F)F)ccc2-c2nnc(N3C(=O)CS/C3=N\c3ccc(-c4ccccc4)cc3)s2)N1c1ccc(-c2ccccc2)cc1,MTT,,87.7
COc1ccc(-c2oc3ccc(O)c(CN4CCCCC4)c3c2C(=O)NCc2cn(Cc3ccccc3)nn2)cc1,resazurin,18 h,116
FC(F)(F)CN1CC(n2cc(Oc3ccn4nc(Cl)cc4n3)cn2)C1,,,> 512
O=C(O)c1nn(Cc2ccc(Cl)cc2Cl)c2ccccc12,,48 h,74.7
C#CCNC(=O)c1c(-c2ccc(OC)cc2)oc2ccc(O)c(CN3CCCCC3)c12,resazurin,18 h,53.2
CC(C)CNC(=S)N/N=C/c1cccc2cc3ccccc3nc12,MTT,48 h,> 50
CCN(CC)CCNC(=O)c1c(C)[nH]c(/C=C2\C(=O)Nc3ccc(F)cc32)c1C,SRB,,1.35
N=C(CC(O)c1cc2c(F)cc(F)cc2c2cc(C(F)(F)F)ccc12)Nc1ccc(Br)cc1 (stereo not drawn),neutral red,24 h,9.7
COc1cccc2c1C(=O)c1c(O)c3c(c(O)c1C2=O)C[C@@](O)(C(=O)CO)C[C@@H]3O[C@H]1C[C@H](N)[C@H](O)[C@H](C)O1,LDH,48 h,3.81
CN(C)C1CCc2[nH]c3c(C(N)=O)ccc(-c4ccccc4Cl)c3c2C1 (stereo not drawn),,,0.26
O=C1CS/C(=N\c2ccc(F)cc2O)N1c1nnc(-c2ccc(C(F)(F)F)cc2/N=C2\SCC(=O)N2c2ccc(F)cc2O)s1,MTT,,19.5
COc1ccc(N(Cc2csc(-c3ccc(C)cc3)n2)C(=O)CCCCCC(=O)NO)cc1,MTT,72 h,0.19
Fc1ccc2c(-c3nnc(Cc4ccccc4)[nH]3)nn(Cc3ccc(Cl)cc3Cl)c2c1,,48 h,21.2
CSc1ccccc1-c1ccc(C(N)=O)c2[nH]c3c(c12)CC(N)CC3 (stereo not drawn),,,0.15
S=C(N/N=C/c1cccc2cc3ccccc3nc12)Nc1ccccc1,MTT,48 h,> 50
Cc1cccc([N+](=O)[O-])c1N=C1SCC(=O)N1c1nnc(-c2ccc(C(F)(F)F)cc2N=C2SCC(=O)N2c2c(C)cccc2[N+](=O)[O-])s1,MTT,,50.1
FC(F)(F)c1ccc(-c2noc(-c3nn(Cc4ccc(Cl)cc4Cl)c4ccccc34)n2)cc1,,48 h,251
CC(=O)OC[C@H]1O[C@@H](n2cc(Cn3c(C(=O)/C=C/c4ccc(F)cc4)nc4ccccc43)nn2)[C@H](OC(C)=O)[C@@H](OC(C)=O)[C@H]1OC(C)=O,LDH,48 h,1.61
Clc1ccc(Cn2nc(-c3ncc(-c4ccccc4)s3)c3ccccc32)c(Cl)c1,,48 h,129
COc1cccc2c1C(=O)c1c(O)c3c(c(O)c1C2=O)C[C@@](O)(C(=O)CO)C[C@@H]3O[C@H]1C[C@H](N)[C@H](O)[C@H](C)O1,,,0.06
CC(C)(C)[C@H](NC(=O)/C=C/c1ccc(OP(=O)(O)O)cc1)C(=O)N1CCC[C@H]1C(=O)N(c1ccccc1)c1ccc(I)cc1,CCK-8,,2.23
c1ccc(Cc2nnc(-c3nn(Cc4ccccc4)c4ccccc34)o2)cc1,,48 h,68.6
CC(=O)c1nc2ccccc2n1Cc1cn([C@@H]2OC[C@@H](O)[C@H](O)[C@H]2O)nn1,LDH,48 h,1.55
COc1cccc2c1C(=O)c1c(O)c3c(c(O)c1C2=O)C[C@@](O)(C(=O)CO)C[C@@H]3O[C@H]1C[C@H](N)[C@H](O)[C@H](C)O1,MTT,,0.46
Fc1ccc(NC(=S)N/N=C/c2cccc3cc4ccccc4nc23)cc1,MTT,48 h,> 50
O=C1CS/C(=N\c2cc(C(F)(F)F)ccc2-c2nnc(N3C(=O)CS/C3=N\c3ccc(F)c(O)c3)s2)N1c1ccc(F)c(O)c1,MTT,,22.5
NC(=O)c1cnc(NCCc2ccc(O)c(Cl)c2)nc1NCc1ccccc1,CCK-8,48 h,1.37
Cc1noc(-c2nn(Cc3ccc(Cl)cc3Cl)c3ccccc23)n1,,48 h,51.4
O=C1CS/C(=N\c2cc(C(F)(F)F)ccc2-c2nnc(N3C(=O)CS/C3=N\c3cccc(Cl)c3)s2)N1c1cccc(Cl)c1,MTT,,58.1
